GAA850 FXN act – frataxin GAA850 promoter activation; HEK293 lucGAA850 FXN promoter luciferase reporter, 24 h; percent of 10 µM SAHA response; activation, % at 6 µM; 0.56% of 360,000 active; AID 540364;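 active = activation above the average of all compounds screened plus 3 SD, cutoff fixed separately per campaign, cut at about 7.5% in these data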
Hsp70 activator – transcriptional activators of Hsp70; 0.04% of 200,000 active; HeLa Hsp70 promoter luciferase reporter, luminescence; scaled: vehicle 0, proteasome-inhibitor control 100%; activation, % at 10 µM;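 active = activation above the mean across all tested compounds plus 3 SD, cutoff set per campaign, cut at about 5.5% in these data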
ABHD5-PLIN5 inh – ABHD5-PLIN5 protein interaction inhibition; AID 602281; Q00G26+Q8WTS1; Split G. princeps luciferase complementation, luminescence, 4 h; 0.78% of 360,000 active; inhibition, % at 4 µM;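 active = inhibition above the mean inhibition across every tested compound plus 3 SD, cut at about 22% in these data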
Target sequence (Q00G26 whole entry, looked up): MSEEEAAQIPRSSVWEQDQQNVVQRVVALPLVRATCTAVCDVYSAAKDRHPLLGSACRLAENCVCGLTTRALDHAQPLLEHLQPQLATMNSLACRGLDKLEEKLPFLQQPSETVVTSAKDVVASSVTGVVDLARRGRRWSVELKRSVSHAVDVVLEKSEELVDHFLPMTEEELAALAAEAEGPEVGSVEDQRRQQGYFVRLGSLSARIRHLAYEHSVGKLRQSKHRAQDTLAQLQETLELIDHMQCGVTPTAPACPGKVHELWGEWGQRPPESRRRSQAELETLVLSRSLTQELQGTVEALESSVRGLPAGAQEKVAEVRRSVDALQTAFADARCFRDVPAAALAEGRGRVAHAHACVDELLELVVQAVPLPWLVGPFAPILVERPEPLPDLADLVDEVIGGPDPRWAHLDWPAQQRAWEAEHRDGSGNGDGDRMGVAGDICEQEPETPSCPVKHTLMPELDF
Target sequence (Q8WTS1 whole entry, looked up): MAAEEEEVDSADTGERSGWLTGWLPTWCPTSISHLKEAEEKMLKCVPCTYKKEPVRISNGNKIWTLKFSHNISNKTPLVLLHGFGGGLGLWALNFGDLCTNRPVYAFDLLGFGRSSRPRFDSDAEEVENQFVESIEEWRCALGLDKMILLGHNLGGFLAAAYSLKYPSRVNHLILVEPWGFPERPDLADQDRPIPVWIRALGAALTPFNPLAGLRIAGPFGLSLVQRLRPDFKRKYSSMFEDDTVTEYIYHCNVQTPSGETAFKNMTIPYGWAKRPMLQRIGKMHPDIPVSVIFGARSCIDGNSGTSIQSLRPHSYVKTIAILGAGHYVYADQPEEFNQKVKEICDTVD
HIF activator – HIF pathway transcriptional activation. activation, % at 7.5 µM (by protocol). 0.32% of 300,000 active. U2OS HRE-luciferase reporter, luminescence; normalized: DMSO 0%, desferrioxamine 100%;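 active = mean activation of at least 10% of the iron chelator positive control signal, with at least half of replicates also reaching 10%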
Rad51 HR inh – Rad51 (human) homologous recombination inhibition | Q06609 | hRad51 DNA strand exchange, fluorescence dequenching | inhibition, % at 10 µM | 0.085% of 200,000 active | AID 1385;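 active = inhibition above 40% at the single screening dose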
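Test system – preformed human Rad51 ssDNA filaments · Reagent – Donor/quencher-labelled 47-bp dsDNA substrate · Incubation – 37 °C 15-min filament assembly, 30-min compound preincubation, 15-min exchange · Signal – FRET fluorescence dequenching, excitation 485 nm, emission 520 nm · Read-out – percent inhibition from fluorescence, normalised to plate control and blank means · Benchmarks – plate control and blank wells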
TAG inh – inhibitors of triacylglycerol accumulation; H9c2 cells, Nile Red lipid (TAG) fluorescence; cells loaded with 200 µM oleic acid; inhibition, % at 12.5 µM; 0.66% of 230,000 active; AID 651582;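 active = pattern-corrected inhibition of lipid staining of at least 50% with the nuclear-stain viability signal not falling by more than 50%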
Hits are given with their value; - = inactive; . = not tested or not shown. A selection: hits, their analogues and other compounds. The true share with any hit is near 1.9%.

SMILES	GAA850 FXN act	Hsp70 activator	ABHD5-PLIN5 inh	HIF activator	Rad51 HR inh	TAG inh
O=[N+]([O-])c1ccc(Sc2cccc[n+]2[O-])c2nonc12	-	.	85.6	-	-	101.7
Cc1ccc(C(=O)c2no[n+]([O-])c2C(=O)c2ccc(C)cc2)cc1	-	-	-	-	.	51.9
Cn1nnnc1Sc1ncnc2scc(-c3ccc(Br)cc3)c12	-	.	-	.	.	58
Cc1ccc(-c2nc(-c3ccccn3)sc2CC(=O)O)cc1	-	.	-	-	46.9	-
O=C1C=C(NCCc2cc(Br)c(O)c(Br)c2)C(=O)c2ncccc21	-	.	-	.	.	52.8
Cc1ccc(S(=O)(=O)N(C(=O)c2ccncc2)c2ccc(OC(=O)c3ccncc3)c3ccccc23)c(C)c1	-	-	32.5	-	-	-
CC1(C)CC(=O)C(CC2C(=O)CC(C)(C)CC2=O)C(=O)C1	-	.	-	54	-	-
O[C@H]1C[C@H](c2ccccc2)N(Cc2cccs2)C[C@@H]1n1cc(C2CC2)nn1	-	.	-	.	.	-
Cc1ccc(O)c(NC(=O)c2cc(-c3ccc(F)cc3)on2)c1	-	-	-	-	-	-
CN1CCN(C2=Cc3cc(Cl)ccc3Sc3cc(F)ccc32)CC1	-	-	27	-	-	-
O=C(c1ccc(F)cc1)N(Cc1cccs1)C1CCS(=O)(=O)C1 (stereo unspecified)	-	.	-	166.6	.	.
CN(C)CCNC(=O)c1cccc2nc3c(ccc4ccccc43)nc12	-	.	-	.	.	51
CCOC(=O)CN1C(=O)N[C@@H](CCc2ccccc2)[C@@H](C(=O)OC)[C@H]1C	-	.	-	-	53	-
O=C(NC1CCCC1)C1CCC(=O)N1C1CCCCC1 (stereo unspecified)	-	-	-	-	45	-
Cc1onc(-c2c(Cl)cccc2Cl)c1C(=O)c1ccccc1	-	.	-	-	-	-
CCCCn1c(=NC(=O)c2ccco2)c(C(=O)OCC)cc2c(=O)n3ccccc3nc21	-	-	28	-	-	-
C#CCOCCOCCOCCNc1nc(N2CCN(C(=O)CCCCCCCCCCNC(=O)Cn3cc(C[C@@H](C)O)nn3)CC2)nc(N2CCN(C(=O)CCCCCCCCCCNC(=O)[C@@H](CCSC)n3cc(CCO)nn3)CC2)n1	-	.	-	.	.	-
Cc1cccc(C(=O)N(Cc2cccs2)C2CCS(=O)(=O)C2)c1 (stereo unspecified)	-	.	-	.	.	.
C/C(=N\NC(=O)c1ccccc1O)c1ccc(NC(=O)Cc2ccccc2)cc1	-	.	-	-	.	-
CCCCCc1cc(=O)oc2c(C(CCN3CCCC3)c3ccc(N(C)C)cc3)c(OC)cc(OC)c12 (stereo unspecified)	-	.	-	-	-	68
CCC[C@@H](CN1CCC[C@H]1CN1C(N)=NC[C@@H]1Cc1ccccc1)N1C[C@@H]([C@H](C)CC)N(CCCC2CCCC2)C1=N	-	.	31.9	.	.	-
Cc1ccccc1C(=O)N1CCC(C(=O)OCc2ccccc2Cl)CC1	-	.	-	.	.	-
CC(C(=O)OCC(=O)c1ccc(Br)cc1)N1C(=O)C2C3C=CC(C3)C2C1=O (stereo unspecified)	-	.	-	-	.	.
CCOc1cccc2c1OC(c1cc(OC)c(OC)c(OC)c1)N1N=C(c3ccc(C)o3)CC21 (stereo unspecified)	-	-	25	-	-	-
Cc1cc(N/C=C\c2nnnn2-c2ccccc2)no1	-	-	-	-	-	.
SMILES	GAA850 FXN act	Hsp70 activator	ABHD5-PLIN5 inh	HIF activator	Rad51 HR inh	TAG inh
CN=C1S/C(=C\c2ccc(O)c(Br)c2)C(=O)N1C	-	.	-	-	.	.
CCOC(=O)C1CCN(C(=O)NS(=O)(=O)c2ccc(C)cc2)CC1	-	-	-	-	-	-
COc1ccc(NC(=O)c2cccs2)cn1	-	.	-	19	-	-
CCN1C(=O)CC(c2ccccc2)N(C2CCCC2)c2nc(Nc3ccc(C(=O)NC4CCN(C)CC4)cc3OC)ncc21 (stereo unspecified)	-	.	-	.	.	-
CC(C)OCCOc1ccc2oc(-c3ccco3)cc(=O)c2c1	-	.	-	-	.	-
CC(=O)c1ccc(S(=O)(=O)N2CCN(CCOc3ccccc3)CC2)cc1	-	.	-	.	.	-
O=S(=O)(c1ccc(Cl)cc1)N1CCN(Cc2ccc(O)c3ncccc23)CC1	-	-	-	-	-	53.3
COc1ccc([C@@H]2[C@@H]3C(=O)N(C(C)(C)C)C(=O)[C@@H]3[C@]3(Cc4ccc(Cl)cc4)C(=O)N(c4ccc(Br)cc4)C(=O)N23)cc1	-	.	-	-	.	-
CCN(C[C@H]1N[C@@](C)(C(=O)OC)[C@H]2C(=O)N(C)C(=O)[C@@H]12)C(=O)Nc1ccccc1	-	.	-	.	.	-
COc1ccc(CCNC(=O)CC(NC(=O)c2ccccc2Cl)c2ccccc2)cc1 (stereo unspecified)	-	-	-	46	-	.
CO/N=C/C(=N\Nc1ccc(C)cc1)C(=O)c1ccc(OC)cc1	-	-	-	-	-	60.3
Cc1ccc(/C=C(\C#N)c2nn(-c3ccccc3)c(N)c2C#N)cc1	-	-	-	9.8	-	.
CCOc1ccc(-n2c(C)cc(C(=O)CCl)c2C)cc1	-	-	-	-	-	59.0
O=C(CSc1nccc(=O)[nH]1)NCc1ccc(Cl)cc1	-	-	-	-	.	-
CCN1CCN(Cc2ccc(NC(=O)c3cc(NC(=O)c4cncc(-c5ccc(C#N)cc5)c4)cc(OC)c3)cc2C(F)(F)F)CC1	-	.	-	-	-	95.3
O=C(Nc1ccc([N+](=O)[O-])cc1)OC1CCS(=O)(=O)C1 (stereo unspecified)	.	.	-	.	.	.
CCn1c(N2CCC(Cc3ccccc3)CC2)nc2c1c(=O)[nH]c(=O)n2C	-	-	-	17.0	.	-
Cc1nnc(C)n1/N=C/c1c(O)ccc2ccccc12	-	.	-	-	.	.
C#CCN(C[C@@H]1[C@@H](OC(=O)NC2CC2)[C@@H](OC(=O)NC2CC2)CN(C(=O)OC(C)C)N1C(=O)OC(C)C)S(=O)(=O)c1ccc(C)cc1	-	.	-	.	.	-
O=C(CN1CCC(C(=O)c2ccc(Cl)cc2)CC1)Nc1ccc2c(c1)OCCO2	-	-	-	74.4	-	.
CC(=O)C1CCC2C3CC(C)=C4CC(O)CCC4(C)C3CCC12C (stereo unspecified)	-	.	-	.	.	-
COc1cccc(-c2ncc3ccccc3c2COC(=O)c2cccc(Br)c2)c1	-	.	-	.	.	-
CS(=O)(=O)N1CCc2cc(C(=O)N3CCN(c4ccc(F)cc4)CC3)ccc21	-	.	-	-	.	.
CCCCCc1cc(=O)oc2c(C(CCN3CCCC(C)C3)c3ccc(OC)cc3)c(OC)cc(OC)c12 (stereo unspecified)	-	.	-	-	-	96
O=CC1=C(N2CCOCC2)/C(=C\c2ccccc2)CC1	-	-	22.0	-	.	-
CCOC(=O)c1c(-c2ccc(C)o2)csc1NC(=O)CSc1nncs1	-	-	47	-	-	.
C=CCNc1nc(-c2ccccn2)nnc1-c1ccccc1	-	-	-	110	-	-

Compound activity as filed in PubChem.
